Only some compounds are listed: those with a hit (about 2.5% of all), similar ones and a draw of the others.
MBD2 DNA inh – inhibitors of human MBD2 binding to methylated oligonucleotide. TR-FRET. 370,000 compounds, 0.31% hits. inhibition, % at 4.4 µM. Q9UBB5. AID 686964; in the data active means inhibition above about 13%
SUMO1-SIM PPI – alters human SUMO1 binding to SIM partners | P63165 | SUMO1 binding to a labelled peptide, TR-FRET, 1 h | inhibition, % at 20 µM | 360,000 compounds, 0.33% hits | AID 602429; in the data active means inhibition above about 37%
DSG3 Ab inh – blocks pemphigus antibody binding to human desmoglein-3 | P32926 | DSG3-coupled beads, scFv-anti-DSG3-GFP binding, flow cytometry; active compounds read low | binding (percent of control), % at 10 µM | 310,000 compounds, 0.48% hits | AID 588358;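 active means binding more than 3 SD below its plate's average and above zero; inconclusive means below that plate limit but binding exactly zero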;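 further: hits lower antibody fragment binding to DSG3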
UHRF1 MBD2 ctr – blocks human UHRF1 binding to methylated DNA. Q96T88. inhibition, % at 4.4 µM. UHRF1 binding to methylated oligo, TR-FRET. 370,000 compounds, 0.75% hits; in the data active means inhibition above about 21%;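 further: UHRF1 SRA domain binding a hemimethylated CpG hairpin DNA probe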
NS3 helicase inh – inhibitors of Hepatitis C virus NS3 helicase; NS3 helicase DNA unwinding, Cy5 molecular beacon fluorescence; inhibition, % at 10.9 µM; 290,000 compounds, 0.56% hits;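 active means inhibition above the mean of all tested compounds plus 3 SD, set per campaign, cut at about 35% in these data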
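Assay system: hepatitis C virus NS3 helicase domain fragment enzyme. Also added: annealed dual-labelled DNA beacon duplex, ATP-started. Timing: 1 h reaction at 25 °C, ATP-initiated. Technique: Cy5 fluorescence at 0 and 60 min, beacon hairpin quenching. Evaluation: % inhibition of unwinding. Replication: one well per compound.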
DNMT1 block – blocks human DNA methyltransferase DNMT1; P26358; DNMT1 molecular beacon, Hinp1I cleavage, fluorescence; inhibition (reported as % activation of signal), % at 10 µM; 360,000 compounds, 0.83% hits; AID 588458; in the data active means inhibition above about 50%
Numbers stand for hits; - = inactive; ? = inconclusive; . = no result given; + = active, no number; ! = not confirmed by another sample.

SMILES	MBD2 DNA inh	SUMO1-SIM PPI	DSG3 Ab inh	UHRF1 MBD2 ctr	NS3 helicase inh	DNMT1 block
C[C@@H]1CN([C@@H](C)CO)C(=O)CCCn2nncc2CO[C@@H]1CN(C)C(=O)Nc1ccccc1C(F)(F)F	-	-	.	21.8	.	-
O=C(Nc1ccc(OCC(F)(F)C(F)F)cc1)c1ccncc1	-	-	-12.6	-	-	-
CCOC(=O)c1c2c(n(-c3ccc(OC)cc3)c1C)C(=O)C(=O)c1ccccc1-2	.	-	.	.	.	86
O=C(NNC1CC(=O)N(c2ccccc2)C1=O)c1ccco1 (stereo not given)	-	-	-	-	-	-
CCN(CCCNC(=O)C1CCC(=O)N1C(C)C)c1cccc(C)c1 (stereo not given)	-	-	-	-	-	-
C/C(C/C(C)=C1/SC(=S)NC1=O)=C1\SC(=S)NC1=O	18.5	-	-	44.8	-	-
Cc1cc(C)cc(NC(=O)COC(=O)CC2CCCC2)c1	-	-	-	32	.	-
O=C(COC(=O)c1cccnc1Cl)Nc1cc(S(=O)(=O)N2CCOCC2)ccc1Cl	-	-	.	-	.	-
Cc1ccc(-c2nc3ccc(C)cn3c2Cc2ccccc2C(F)(F)F)cc1	-	-	.	-	.	-
COc1cc(OC)cc(C(=O)Nc2ccn(C)n2)c1	-	-	-	-	.	-
O=C(NCCOc1ccc(F)cc1)C1CCN(S(=O)(=O)c2ccccc2)CC1	-	-	.	-	-	-
O=C(COC(=O)c1ccc(O)cc1O)NC1CCS(=O)(=O)C1 (stereo not given)	-	-	-	-	-	-
COc1ccc(CNC(=O)c2sc(=O)n(Cc3cc(C(C)=O)ccc3OC)c2C)cc1	-	-	.	22.3	.	-
COc1ccc(-c2cc(=O)oc3cc(OCC(=O)N4C[C@H]5C[C@@H](C4)c4cccc(=O)n4C5)ccc23)cc1	-	-	.	-	-	-
C/C=C/C=C\C(=O)Nc1cccc(C2=NOC3(C2)C[C@H](C(N)=O)N(C(=O)CC#N)C3)c1 (stereo not given in full)	19	71	-	-	.	-
CS/C(=N\S(=O)(=O)c1cccs1)NC(=O)CSc1nc2ccccc2s1	-	37.9!	?	-	-	-
CSc1nc(Cc2ccccc2)cc(=O)[nH]1	-	-	61.0	-	-	-
Cc1cc(/C=C\c2ccc3cc(N(C)C)ccc3[n+]2C)c(C)n1-c1ccccc1	.	-	-	.	.	53.5
CCOCC(=O)Nc1ccc(C)c(Cl)c1	-	-	.	-	-	-
CN(CCc1ccccc1)C(=O)c1ccc(NC(=O)Cc2ccc(NC(=O)C3CCCN(C(=O)C4CCC4)C3)cc2)cc1 (stereo not given)	-	-	-	-	.	-
CCN(CC)S(=O)(=O)c1ccc(Cl)c(C(=O)Nc2cc(C)nn2-c2ccccc2)c1	-	-	-	65	-	-
O=C(NCCCN1CCCC1=O)C1CCN(S(=O)(=O)c2ccc(Cl)cc2)CC1	-	38.3	.	-	.	-
CN1CC(COCc2ccccc2)Oc2ccccc2S1(=O)=O (stereo not given)	-	-	-	-	.	-
CCOC(=O)C(Oc1ccc(=O)[nH]n1)C(C)=O (stereo not given)	-	-	-	-	-	-
O=C(CCc1ccncc1)N1CCCC(Nc2ccc(F)cc2)C1 (stereo not given)	-	-	-	-	-	-
SMILES	MBD2 DNA inh	SUMO1-SIM PPI	DSG3 Ab inh	UHRF1 MBD2 ctr	NS3 helicase inh	DNMT1 block
Clc1ccc(-c2nc(Cc3ccccc3Cl)no2)cc1	-	-	-	-	-	-
O=C(O)CN1C(=O)/C(=C/C=C/c2ccccc2)SC1=S	-	-	-	-	-	-
COC(=O)[C@H](CCSC)NC(=O)NC1CC1	-	-	-	-	-	-
CC(=O)Nc1ccc(S(=O)(=O)/N=C2\C(=O)c3ccccc3C([O-])=C2n2cc[n+](-c3ccccn3)c2)cc1	-	-	-	44	-	-
CC1=NN(c2ccccc2)C(=O)/C1=C\C=C\c1ccccc1	-	-	-	-	-	-
COC(=O)c1cc(C(=O)N2CCN(c3cccc(C)c3C)CC2)cc([N+](=O)[O-])c1	-	61.3	-	-	-	-
CCOC(=O)C1=C(C)NC(=O)NC1c1cc(Br)c(O)c(OC)c1 (stereo not given)	-	-	75.5	-	-	-
CC(=O)N(Cc1cc(=O)[nH]c2ccccc12)c1ccccc1C	-	-	-	-	-	-
CCOC(=O)c1sc2nc(C)nc(NCCc3ccccn3)c2c1C	-	-	-	69	-	-
CCOc1cccc(C(=O)NC(=S)Nc2ccc3c(c2)OCCO3)c1	-	-	-	-	-	-
COC(=O)c1ccc(Cn2cnc3cnccc32)cc1	-	-	-	24.8	-	-
CCN(CC(=O)NCc1cccs1)C(=O)c1ccc(Cl)c(Cl)c1	-	-	-	35	.	-
Cc1ccc(-c2nn3c(C)nnc3s2)cc1NC(=O)c1ccc(-c2ccc(Cl)cc2Cl)o1	-	-	-	-	-	65.9
COc1ccc(Cn2c(=O)[nH]c3cc(C(=O)N4CCN(c5ccc(C(C)=O)cc5)CC4)ccc3c2=O)cc1	-	57.0	-	-	-	-
CN(C)/C=C/C(=O)c1ccc([N+](=O)[O-])c(CS(=O)(=O)c2ccccc2)c1	-	-	-	-	-	-
O=C(Nc1nc(-c2ccccc2)c(C(=O)c2ccccc2)s1)c1ccc(S(=O)(=O)N2CCCC2)cc1	-	-	-1.0	-	-	-
CCn1c(SCC(=O)NC(C)(C)C)nnc1-c1ccccn1	-	-	-	-	-	-
O=C(Nc1ccc(Oc2ccccc2)cc1)c1ccc(Cn2c(=O)[nH]c3ccsc3c2=O)cc1	-	-	51	-	-	-
CC1C(c2ccccc2)C(C#N)(C#N)C2(C#N)C(=O)NC1(N)C2C (stereo not given)	-	-	-	23	-	-
CN(Cc1ccc(F)cc1)Cc1nc(-c2ccccc2)no1	-	-	-	-	-	-
C=CCn1c(N2CCN(c3ccc(OC)cc3)CC2)nc2c1c(=O)[nH]c(=O)n2C	-	-	-12.3	-	-	-
CCc1ccc(-c2cc(C(=O)Nc3ccc(S(=O)(=O)NC(C)=O)cc3)c3ccccc3n2)cc1	-	-	63	-	-	-
Cc1ccc2c(c1)C1(OCCCO1)C(=O)N2CC(=O)NN	-	-	-	-	.	-
Cc1ccc(S(=O)(=O)/N=C2/NC(=O)/C(=C\c3ccccc3)S2)cc1	-	-	-	-	.	-
Cc1n[nH]c(C)c1S(=O)(=O)N1CCC(C(=O)O)CC1	-	-	-	21	-	-
Cc1ccc(-c2cc(C(=O)Nc3cccnc3)c3ccccc3n2)o1	-	-	81	-	-	51
NS(=O)(=O)c1ccc(N=Nc2ccc(O)c3ncccc23)cc1	-	-	-	-	-	-
N#CC1=C(N)n2c(s/c(=C\c3ccco3)c2=O)=C(C#N)C1c1ccco1 (stereo not given)	-	-	-	41	-	95

From PubChem
